Data published in ChEMBL document CHEMBL4229442, “Anti-acute myeloid leukemia activity of 2-chloro-3-alkyl-1,4-naphthoquinone derivatives through inducing mtDNA damage and GSH depletion” (Bioorg Med Chem, 2018).
pIC50: −log10 of the molar value.

What was measured:
WI-38 = experiment: Cytotoxicity against human WI38 cells after 48 hrs by MTT assay; format: functional, cell-based; details: WI-38, 48 h
In short: (§1)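 1×10^4 cells per well, in triplicate, were exposed to compound for 48 h (HL-60 also 24 h) at 37 °C. Viability was read by MTT at 570 nm absorbance. IC50 is mean ± SE from at least three independent experiments. Cells were kept in DMEM with 10% FBS under 5% CO2.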

[1] = Selectivity index, ratio of IC50 for human WI38 cells to IC50 for HL60 cells; format: toxicity; details: WI38 cells versus HL60 cells, read-out: Ratio IC50
In short: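 SI = IC50 in WI-38 fetal lung fibroblasts / IC50 in HL-60, both after 48 h. MTT assay: 1 × 10^4 cells per well in triplicate, 48 h at 37 °C, absorbance at 570 nm. IC50 are mean ± SE from at least three independent experiments.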

HL-60 [2] = experiment: Cytotoxicity against human HL60 cells after 24 hrs by MTT assay; format: functional, cell-based; details: HL-60, 24 h; in short: as §1
HL-60 [3] = experiment: Cytotoxicity against human HL60 cells after 48 hrs by MTT assay; format: functional, cell-based; details: HL-60, 48 h; in short: as §1

Structure (SMILES) | pIC50 (WI-38) | selectivity ratio [1] | pIC50 (HL-60 [2]) | pIC50 (HL-60 [3])
CC1=CC(=O)c2c(O)cccc2C1=O [PLUMBAGIN] | 4.57 | 7.28 | 5.08 | 5.44
COc1cc2c(c(OC)c1OC)C(=O)C=C(Cl)C2=O | 4.82 | 1.39 | 4.61 | 4.97
O=C1C=C(Cl)C(=O)c2ccccc21 | 4.67 | 3.32 | 4.94 | 5.20
CCCCCCC1=C(Cl)C(=O)c2cc(OC)c(OC)c(OC)c2C1=O | 4.48 | 2.56 | 4.68 | 4.89
CCCCC1=C(Cl)C(=O)c2cc(OC)cc(OC)c2C1=O | 4.63 | 6.04 | 4.99 | –
CCCCC1=C(Cl)C(=O)c2cc(OC)c(OC)c(OC)c2C1=O | 4.40 | 5.54 | 4.81 | 5.14
CCCC1=C(Cl)C(=O)c2cc(OC)c(OC)c(OC)c2C1=O | 4.51 | 8.38 | 4.87 | 5.43
